PTK2B oligo ant: antagonists of Pyk2 self-association, primary screen, Q293 cells, FERM NanoBiT luminescence, HTS; Protein-tyrosine kinase 2-beta (Homo sapiens), Q14289; hits give low values; z-score (the deposit names both 25 µM and 10 µM); AID 1347419, 2020; actives 0.83% (n = 99,000);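 active = Z-score of -3 or lower, scaled per plate to the spread of control and sample wells; inactive = z-score above -3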;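 also: negative z-score means lost luminescence so less FERM oligomerization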
Target sequence (Q14289 whole entry, looked up): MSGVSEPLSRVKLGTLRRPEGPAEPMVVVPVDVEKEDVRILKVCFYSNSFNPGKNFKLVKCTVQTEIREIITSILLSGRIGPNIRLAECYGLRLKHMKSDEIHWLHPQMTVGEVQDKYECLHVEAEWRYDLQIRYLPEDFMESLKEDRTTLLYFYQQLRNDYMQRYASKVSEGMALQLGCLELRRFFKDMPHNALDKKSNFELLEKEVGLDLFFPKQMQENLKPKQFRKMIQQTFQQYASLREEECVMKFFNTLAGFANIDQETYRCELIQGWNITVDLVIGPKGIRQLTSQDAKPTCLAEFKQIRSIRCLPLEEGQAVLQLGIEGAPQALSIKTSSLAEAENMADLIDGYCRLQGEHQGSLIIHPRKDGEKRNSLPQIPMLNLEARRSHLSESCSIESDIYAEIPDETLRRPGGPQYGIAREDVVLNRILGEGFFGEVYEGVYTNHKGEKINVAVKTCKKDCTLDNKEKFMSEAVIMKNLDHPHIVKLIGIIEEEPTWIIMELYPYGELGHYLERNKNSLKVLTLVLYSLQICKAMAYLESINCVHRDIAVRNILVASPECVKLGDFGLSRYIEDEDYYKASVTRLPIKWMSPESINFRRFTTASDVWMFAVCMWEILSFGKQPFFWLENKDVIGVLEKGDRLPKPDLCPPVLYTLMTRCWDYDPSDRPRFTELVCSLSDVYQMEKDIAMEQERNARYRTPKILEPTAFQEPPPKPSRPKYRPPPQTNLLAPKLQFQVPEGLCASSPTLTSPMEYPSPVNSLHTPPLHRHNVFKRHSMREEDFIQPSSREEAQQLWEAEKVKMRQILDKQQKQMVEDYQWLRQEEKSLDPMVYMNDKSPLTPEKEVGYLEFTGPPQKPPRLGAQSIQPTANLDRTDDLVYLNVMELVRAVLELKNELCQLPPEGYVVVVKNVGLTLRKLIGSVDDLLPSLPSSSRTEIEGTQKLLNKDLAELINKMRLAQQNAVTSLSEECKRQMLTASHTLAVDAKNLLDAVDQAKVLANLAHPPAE
Measles CPE: compounds protecting cells from measles virus cytopathic effect, primary screen, measles RdRp inhibitor project, single point, MLSMR library, absorbance; actives 1.5% (n = 140,000); Measles virus-infected cells, CPE protection; AID 841, 2007; protection (pct of control), % at 4 µM; in the data active = protection mostly above about 24%, no sharp cut-off; inactive = mostly below about 26%
Cav3 T inh: Cav3.2 calcium influx blockers – cell-based, Fluo-4 calcium fluorescence, FDSS, MLSMR library, primary screen. Cav3.2-expressing cells; hits give low values. B-score at 10 µM. actives 4% (n = 100,000). AID 449739, 2010;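 active = single-dose well whose peak fluorescence ratio is a statistical outlier from its plate by either plate-standardised score or position-corrected B-score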
Phagocytosis inh: inhibitors of macrophage phagocytosis, primary screen, imaging, J774A.1 cells, IgG beads. inhibition, % at 5 µM. actives 0.07% (n = 110,000). J774A.1 macrophage IgG-bead phagocytosis;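 active = inhibition above the mean of the plate negative controls plus 5 SD, cut at about 13% in these data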;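 also: phagocytic index as fraction of beads internalized from green versus red external bead signal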
Rev-RRE block: HIV-1 Rev-RRE binding inhibitors, primary screen, biochemical, FRET, protein-RNA interaction; Rev peptide-RRE RNA binding; inhibition, % at 8 µM; P05866; actives 0.79% (n = 97,000);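 active = inhibition above the screen-wide mean plus 3 SD, cut at about 35% in these data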
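Assay system: Labelled RRE RNA duplex and labelled Rev peptide | Times: 5 min preincubation and 15 min binding, 25 °C | Detection: FRET, ex 480 nm, em 540 and 671 nm | Evaluation: % inhibition of FRET ratio versus controls | Benchmarks: DMSO wells as 0% and neomycin B wells as 100% inhibition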
hDAT+cocaine: changed hDAT dopamine uptake under cocaine IC80, either direction, primary screen, cocaine antagonist project, cell-based, LLC-PK1 hDAT, [14C]-dopamine uptake, MLSMR; Sodium-dependent dopamine transporter (Homo sapiens), Q01959; LLC-PK1 hDAT cells, [14C]-dopamine uptake with cocaine IC80; actives deviate in either direction; B-score at 10 µM; actives 1.3% (n = 110,000);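 active = Z score or B-score, a plate-position-corrected score, falls beyond the plate's 99.7% confidence bounds, in either direction; inactive = both scores lie inside the 99.7% bounds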
A number is an active result; i = inactive; nt = not tested or not shown. Shown are actives, neighbours in structure and some others; about 5.9% of the full set was active somewhere.

SMILES | PTK2B oligo ant | Measles CPE | Cav3 T inh | Phagocytosis inh | Rev-RRE block | hDAT+cocaine
CN(C)c1ccc(-c2nn3c(C4CCCCC4)nnc3s2)cc1 | -3.6 | i | i | i | i | i
Cc1ccc(C2CC(C(F)(F)F)n3ncc(C(=O)NCc4ccco4)c3N2)cc1 (stereo not given) | i | i | -5.8 | i | i | i
CCOC1OC(=O)C(Cl)=C1Nc1ccc(C)cc1C (stereo not given) | nt | i | nt | i | nt | nt
COc1c(S(=O)(=O)N2CCN(c3ccc(F)cc3)CC2)ccc(Cl)c1Cl | i | i | i | i | i | i
CCC1=C(OC(=O)N(CC)CC)N2C(=O)OC(=NCC3CC3)[C@]2(Cc2ccccc2)[C@H]2C1=CC[C@H]1C(=O)N(CC)C(=O)[C@H]12 | nt | nt | i | nt | nt | i
Cc1ccc(S(=O)(=O)NNc2nc3ccccc3nc2C(F)(F)F)cc1 | i | i | -3.4 | nt | i | i
CCOC(=O)C1CCCN(C(=O)C2c3ccccc3Oc3ccccc32)C1 (stereo not given) | i | i | -5.8 | i | i | i
CCN(CC)C(=O)CC(c1ccc(N(C)C)cc1)c1c(OC)cc(OC)c2ccc(=O)oc12 (stereo not given) | nt | nt | i | nt | nt | i
CCOc1c(C)cc2[nH]c(CCC(=O)O)nc2c1C | i | i | i | nt | nt | i
CCN(CC)S(=O)(=O)c1cc(NC(=O)CCCOc2ccc(C(C)=O)cc2)ccc1C | nt | i | nt | nt | nt | nt
CSc1ccccc1NS(=O)(=O)c1ccccc1 | i | i | i | i | i | i
COC(=O)c1c(NS(=O)(=O)c2ccc3ccccc3c2)sc2c1CCCC2 | i | i | i | i | i | i
CN(Cc1ccccc1)S(=O)(=O)c1ccc(NS(=O)(=O)Cc2ccccc2)cc1 | i | i | -3.8 | i | i | i
CCN1C(=O)/C(=C/c2ccc(N3CCCC3)cc2)NC1=S | nt | i | nt | nt | nt | nt
CCO[C@@H]1OC(C(=O)NCc2ccccc2)=C[C@H](C2CCCCC2)[C@H]1CCCO | nt | nt | i | nt | nt | i
Cc1nn(Cc2c(F)cccc2Cl)c(C)c1NC(=O)C1CC1 | nt | i | nt | i | nt | nt
CCOc1ccc(S(=O)(=O)N2CCN(c3ccc(C)cc3C)CC2)cc1 | nt | i | i | i | i | i
CC1CC(C)(C)NC(=S)N1CCCC(=O)N1CCN(c2ccc(F)cc2)CC1 (stereo not given) | nt | i | nt | i | nt | nt
Cc1ccc(C(=O)N/C(=C/C=C\c2ccccc2)C(=O)NCc2ccco2)cc1 | nt | i | nt | i | nt | nt
N#Cc1nc(COc2cccc(Cl)c2)oc1N1CCN(c2ccccc2)CC1 | i | i | i | i | i | i
CCC(C)n1cnc2c(c1=O)c1nc3ccccc3nc1n2-c1ccc2c(c1)OCCO2 (stereo not given) | i | i | nt | i | i | nt
COc1ccccc1-c1nnc(SCC(=O)Nc2nc(-c3ccccc3)cs2)n1C | -3.21 | i | -6.61 | i | i | i
O=C(O)c1cc(S(=O)(=O)O)ccc1O | i | 55 | i | i | i | i
N#Cc1nc(COc2ccccc2)oc1N1CCCCC1 | nt | i | -6 | i | i | i
Cc1cc(C)cc(-n2nnc(C(=O)NCc3ccc4c(c3)OCO4)c2N)c1 | i | i | -5.4 | nt | i | i
SMILES | PTK2B oligo ant | Measles CPE | Cav3 T inh | Phagocytosis inh | Rev-RRE block | hDAT+cocaine
COc1ccc(-n2ccc(-c3nn(-c4cccc(C(F)(F)F)c4)ccc3=O)n2)cc1 | i | i | -4.4 | i | i | i
Nc1c(C(=O)NCC2CCCO2)c2nc3ccccc3nc2n1-c1ccccc1 (stereo not given) | i | i | -5.6 | nt | i | i
CCCC(=O)Nc1ccc2nc(SCC(=O)Nc3ccc(N4CCOCC4)c(Cl)c3)sc2c1 | -3.5 | i | i | nt | i | i
Cc1ccccc1N1CCN(S(=O)(=O)c2ccccc2)CC1 | -3.1 | i | -4.6 | nt | i | i
CC(=O)Nc1cccc(-c2csc(Nc3ccc(C)cn3)n2)c1 | nt | 53.2 | nt | i | nt | nt
CCC1(CC)Cc2ccccc2-c2nc(NCCO)[nH]c(=O)c21 | i | i | i | nt | i | -2.7
Cc1cc(C)cc(SCc2noc(C(=O)NCCCN3CCOCC3)c2C(=O)NCCCN2CCOCC2)c1 | nt | nt | i | nt | nt | i
CCC(CC)C(=O)Nc1c(C)n(C)n(-c2ccccc2)c1=O | i | 48 | i | i | i | i
COC(=O)c1ccc(CSc2nc(C)nc3c2c(=O)n(C)c(=O)n3C)o1 | nt | i | i | nt | nt | i
Cc1nn(-c2ccccc2C(=O)O)c(=O)c2ccccc12 | i | i | i | i | i | i
CCC(C)NS(=O)(=O)c1ccc(S(=O)(=O)N2CC=C(c3ccc(F)cc3)CC2)cc1 (stereo not given) | nt | i | nt | i | nt | nt
c1cc(CNc2ccc3c(c2)OCO3)ccn1 | i | i | i | i | i | i
O=C(CCC(=O)N1CCc2ccccc21)N1CCc2ccccc21 | nt | nt | nt | nt | i | nt
CCOC(=O)c1cccc(NC(=O)c2c(NCc3ccccc3)[nH]c(=O)[nH]c2=O)c1 | nt | nt | i | nt | nt | i
O=C1COc2ccc(C(=O)CSc3nnc(-c4cccs4)n3Cc3ccccc3)cc2N1 | i | i | i | i | i | i
COc1ccccc1N1CCN(c2cc(=O)n(Cc3ccc(F)cc3)c(=O)[nH]2)CC1 | nt | i | -6.1 | nt | i | i
CCN(CC)S(=O)(=O)c1ccc(NC(=O)Cn2c(=O)sc3ccccc32)cc1 | i | i | -6.1 | i | i | i
O=c1[nH]c(NCCO)nc2c1C1(CCCCC1)Cc1ccccc1-2 | i | i | i | i | i | i
c1ccc(NCc2nnc3n2CCCCC3)cc1 | i | i | i | i | i | 1.9
O=C1C(O)=C(O)C(=O)c2ccccc21 | nt | nt | i | nt | nt | i
O=C(O)C(Cc1ccccc1)n1cccc1 (stereo not given) | i | nt | i | i | i | i
O=C(CNCC1CCCCC1)Nc1ccccc1N1CCCCC1 | i | i | -7.1 | nt | i | i
CCCCOc1ccc(C(=O)N2CCCC2)cc1 | i | i | i | i | i | i
S=c1[nH]nc(-c2ccccn2)n1/N=C/c1ccc(Br)s1 | nt | i | nt | i | nt | nt
CCc1nnc(NC(=O)CSc2nc(C)c3c(c2C#N)CCCC3)s1 | -3.4 | i | i | i | i | i
Cc1ccccc1SCC(=O)OCC(=O)Nc1sccc1C(N)=O | nt | 46 | nt | nt | nt | nt
Clc1cccc(Cl)c1CO/N=C/c1c(-c2ccccc2)nc2n1CCS2 | i | i | i | nt | i | i
CC1Cc2ccccc2N1C(=O)CSCC(=O)O (stereo not given) | i | i | i | nt | i | 0.64
O=C(CN1CCOCC1)Nc1ncc(Cc2cccc(Cl)c2Cl)s1 | nt | i | nt | i | nt | nt
CC(Sc1nc2c(c(=O)n(C)c(=O)n2C)n1Cc1cc2c(cc1Cl)OCO2)C(=O)O (stereo not given) | i | 53 | i | i | i | i

Source: PubChem BioAssay
